Data set [1] addresses T1, Neutrophil elastase (Homo sapiens) (UniProt P08246).
T1 sequence (whole entry): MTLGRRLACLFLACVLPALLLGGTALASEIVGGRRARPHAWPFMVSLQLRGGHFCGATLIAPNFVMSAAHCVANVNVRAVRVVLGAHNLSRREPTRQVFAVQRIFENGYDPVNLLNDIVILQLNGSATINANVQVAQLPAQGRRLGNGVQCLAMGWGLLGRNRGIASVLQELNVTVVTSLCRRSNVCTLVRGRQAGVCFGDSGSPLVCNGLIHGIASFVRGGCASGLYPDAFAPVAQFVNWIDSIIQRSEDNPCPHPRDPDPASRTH

For data set [2], the system named is Cricetinae gen. sp. Briefly: Compound was evaluated in vivo for inhibition of HLE-induced hemorrhage in hamster lung at 30 microg 30 min after administration. It counts as functional, Cricetulus griseus. In outline: (§1)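 Hamster, intratracheal dosing of compound (per animal) 30 min before IT instillation of 50 μg HLE (50 units in Experimental); hemorrhage read 3 h later: lungs lavaged with saline, hemoglobin in lavage measured at 414 nm. Percent inhibition from drug-treated vs vehicle-treated hemorrhage; three animals per dose and time. Titration at 100, 30, 10, 3 μg/animal gives ED50.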

The subject of data set [3] is Cricetinae gen. sp. The data set is described as follows: Compound was evaluated in vivo for inhibition of HLE-induced hemorrhage in hamster lung at 100 microg 30 min after administration. It counts as functional, Cricetulus griseus. In outline:
as §1

In data set [4] the test system is Cricetinae gen. sp. The data set is described as follows: Compound was evaluated in vivo for inhibition of HLE-induced hemorrhage in hamster lung at 100 microg 5 min after administration. The format is functional, Cricetulus griseus.
Data set [5] can be described thus: Half-life value of the compound. The format is ADME. In outline:
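Chemical stability: compound dissolved at 1 mg/mL in 0.5 M MOPS, pH 8.0, held at 25 °C in capped vial; aliquots quenched in 2% aqueous TFA and analysed by reverse-phase HPLC over one to two half-lives. Peak areas fit to first-order decay F(t)=A/2^(t/t1/2) to give t1/2.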

In data set [6] the test system is Cricetinae gen. sp. The data set is described as follows: Compound was evaluated in vivo for inhibition of HLE-induced hemorrhage in hamster lung at 100 microg, 90 min after administration. It counts as functional, Cricetulus griseus.
The test system of data set [7] is Cricetinae gen. sp. Briefly: Compound was evaluated in vivo for inhibition of HLE-induced hemorrhage in hamster lung at 100 microg, 30 min after administration. The format is functional, Cricetulus griseus. In outline:
as §1

For data set [8], the system named is Cricetinae gen. sp. Briefly: Inhibitory activity against Human Leukocyte Elastase by Lung Hemorrhage assay (Effective dose at 15 microg). It counts as functional, Cricetulus griseus.
The species entered for a further data set is Rattus norvegicus. The data set is described as follows: Inhibitory activity against Human Leukocyte Elastase by Lung Hemorrhage assay (at 250 ug/animal).
Data set [9] concerns Cricetinae gen. sp. Briefly: Compound was evaluated in vivo for inhibition of HLE-induced hemorrhage in hamster lung at 200 microg 2 hr after administration prior to HLE. The format is functional, Cricetulus griseus. In outline:
(§2)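 Hamster duration protocol: 200 μg/animal given intratracheally 60, 120, 180 or 240 min before IT HLE instillation; hemorrhage scored after 3 h as hemoglobin (414 nm) in saline lung lavage, relative to vehicle-treated animals; three animals per point. T50 taken as time at which 50% inhibition is still obtained.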

Data set [10] concerns Cricetinae gen. sp. Briefly: Inhibitory activity against Human Leukocyte Elastase by Lung Hemorrhage assay ( at 30 min). The format is functional, Cricetulus griseus. In outline:
as §1

In data set [11] the test system is Cricetinae gen. sp. Briefly: Inhibitory activity against Human Leukocyte Elastase by Lung Hemorrhage assay. It counts as functional, Cricetulus griseus.
The subject of data set [12] is Cricetinae gen. sp. The data set is described as follows: Compound was evaluated in vivo for inhibition of HLE-induced hemorrhage in hamster lung at 10 ug 30 min after administration prior to HLE. The format is functional, Cricetulus griseus. In outline: as §1
Data set [13] relates to Cricetinae gen. sp. Briefly: Compound was evaluated in vivo for inhibition of HLE-induced hemorrhage in hamster lung at 200 microg 3h after administration prior to HLE. The format is functional, Cricetulus griseus. In outline:
as §2

For data set [14], the system named is Cricetinae gen. sp. Briefly: Compound was evaluated in vivo for inhibition of HLE-induced hemorrhage in hamster lung at 100 microg 30 min after administration prior to HLE. The format is functional, Cricetulus griseus. In outline:
as §1

For data set [15], the system named is Cricetinae gen. sp. Briefly: Compound was evaluated in vivo for inhibition of HLE-induced hemorrhage in hamster lung at 30 ug 30 min after administration prior to HLE. The format is functional, Cricetulus griseus. In outline:
as §1

In data set [16] the test system is Cricetinae gen. sp. Briefly: Inhibitory activity against Human Leukocyte Elastase by Lung Hemorrhage assay (at 200 ug/animal). It counts as functional, Cricetulus griseus. In outline: as §2
Data set [17] has as its system Cricetinae gen. sp. The data set is described as follows: Compound was evaluated in vivo for inhibition of HLE-induced hemorrhage in hamster lung at 200 microg 1 hr after administration prior to HLE. It counts as functional, Cricetulus griseus. In outline:
as §2

For data set [18], the system named is Cricetinae gen. sp. Briefly: Compound was evaluated in vivo for inhibition of HLE-induced hemorrhage in hamster lung at 200 microg 4 hr after administration prior to HLE. The format is functional, Cricetulus griseus. In outline: as §2
For data set [19], the system named is Cricetinae gen. sp. The data set is described as follows: Compound was evaluated in vivo for inhibition of HLE-induced hemorrhage in hamster lung at 100 microg, 30 min after administration prior to HLE. The format is functional, Cricetulus griseus. In outline: as §1
The subject of data set [20] is Cricetinae gen. sp. Briefly: Compound was evaluated in vivo for inhibition of HLE-induced hemorrhage in hamster lung at 200 microg, 2 hr after administration prior to HLE. The format is functional, Cricetulus griseus. In outline:
as §2

For data set [21], the system named is Cricetinae gen. sp. The data set is described as follows: Compound was evaluated in vivo for inhibition of HLE-induced hemorrhage in hamster lung at 200 microg, 4 hr after administration prior to HLE. It counts as functional, Cricetulus griseus. In outline: as §2
Data set [22] concerns Cricetinae gen. sp. The data set is described as follows: Compound was evaluated in vivo for lung hemorrhage inhibitory activity at 200 microg, 1 hr after administration prior to HLE. It counts as functional, Cricetulus griseus. In outline:
as §2

In data set [23] the test system is Cricetinae gen. sp. Briefly: Compound was evaluated in vivo for inhibition of HLE-induced hemorrhage in hamster lung at 10microg, 30 min after administration prior to HLE. It counts as functional, Cricetulus griseus. In outline: as §1
In data set [24] the test system is Cricetinae gen. sp. Briefly: Compound was evaluated in vivo for inhibition of HLE-induced hemorrhage in hamster lung at 30microg, 30 min after administration prior to HLE. It counts as functional, Cricetulus griseus. In outline: as §1
In data set [25] the test system is Cricetinae gen. sp. Briefly: Compound was evaluated in vivo for inhibition of HLE-induced hemorrhage in hamster lung at 200 microg, 3h after administration prior to HLE. The format is functional, Cricetulus griseus. In outline:
as §2

Data set [26] relates to Cricetinae gen. sp. Briefly: Compound was evaluated in vivo for inhibition of HLE-induced hemorrhage in hamster lung at 10 microg 30 min after administration. The format is functional, Cricetulus griseus. In outline: as §1
For data set [27], the system named is Cricetinae gen. sp. The data set is described as follows: Compound was evaluated in vivo for inhibition of HLE-induced hemorrhage in hamster lung at 200 microg after 180 min of administration. The format is functional, Cricetulus griseus. In outline: as §2
Data set [28] has as its system Cricetinae gen. sp. The data set is described as follows: Compound was evaluated in vivo for inhibition of HLE-induced hemorrhage in hamster lung at 100 microg 90 min after administration. It counts as functional, Cricetulus griseus.
Data set [29] deals with Cricetinae gen. sp. Briefly: Compound was evaluated in vivo for inhibition of HLE-induced hemorrhage in hamster lung at 400 microg, 5 min after administration. It counts as functional, Cricetulus griseus.
The test system of data set [30] is Cricetinae gen. sp. Briefly: Compound was evaluated in vivo for inhibition of HLE-induced hemorrhage in hamster lung at 3 microg, 30 min after administration prior to HLE. It counts as functional, Cricetulus griseus. In outline:
as §1

Data set [31] deals with Cricetinae gen. sp. The data set is described as follows: Compound was evaluated in vivo for inhibition of HLE-induced hemorrhage in hamster lung at 200 microg, 1 hr after administration prior to HLE. It counts as functional, Cricetulus griseus. In outline:
as §2

For data set [32], the system named is Cricetinae gen. sp. Briefly: Compound was evaluated in vivo for inhibition of HLE-induced hemorrhage in hamster lung at 30 microg, 30 min after administration prior to HLE.
In data set [33] the test system is Cricetinae gen. sp. Briefly: Compound was evaluated in vivo for inhibition of HLE-induced hemorrhage in hamster lung at 10 microg, 30 min after administration prior to HLE. The format is functional, Cricetulus griseus. In outline: as §1

Molecule `CO[C@H]1C(=O)N2C(C(=O)OC(C)(C)C)=C(CSc3nnnn3CC(=O)O)CS(=O)(=O)[C@H]12` yielded a k obs / 1 in data set [1] of 3700 M⁻¹ s⁻¹. Also, the Inhibition (usually the change of the read-out against control, counted positive when it falls) was found to be 77% in the data set with Cricetinae gen. sp. [2] and 89% in the data set on Cricetinae gen. sp. [3].
`CO[C@H]1C(=O)N2C(C(=O)OCc3ccc(C(=O)O)cc3)=C(COC(C)=O)CS(=O)(=O)[C@H]12` yielded an Inhibition with Cricetinae gen. sp. [4] of 98%. For the same molecule, in data set [5], the half-life – broadly, the time needed for the level to fall by half in the phase considered – was 5 h.
In turn, `CO[C@H]1C(=O)N2C(C(=O)OC(C)(C)C)=C(COC(=O)N[C@@H](Cc3ccccc3)C(=O)O)CS(=O)(=O)[C@H]12` showed a k obs / 1 in data set [1] of 63900 M⁻¹ s⁻¹. Besides, the Inhibition in the data set on Cricetinae gen. sp. [6] worked out at 10%; in the data set on Cricetinae gen. sp. [7], 87%.
Regarding `CO[C@H]1C(=O)N2C(C(=O)N(C)CC(=O)O)=C(CSc3nc(=O)c(=O)[nH]n3C)CS(=O)(=O)[C@H]12`, the ED50 stood at 400 µg in the data set with Cricetinae gen. sp. [8] and 10 µg in the data set with Cricetinae gen. sp. [10]. Besides, the Inhibition in the data set filed under Rattus norvegicus was found to be 82%; with Cricetinae gen. sp. [9], 90%; in the data set with Cricetinae gen. sp. [11], 86%; in the data set with Cricetinae gen. sp. [12], 56%; with Cricetinae gen. sp. [13], 64%; in the data set with Cricetinae gen. sp. [14], 98%. The figures for the Inhibition in the data set on Cricetinae gen. sp. [15], in the data set with Cricetinae gen. sp. [17] and in the data set with Cricetinae gen. sp. [18] were 94%, 94% and 37%, respectively. The molecule also returned a k obs / 1 in data set [1] of 6200 M⁻¹ s⁻¹. In addition, the half-life in data set [5] was 22 h. In the data set on Cricetinae gen. sp. [16], this molecule had a T50 of 180 min.
Regarding `CO[C@H]1C(=O)N2C(C(=O)N3CC(O)CC3C(=O)O)=C(COC(C)=O)CS(=O)(=O)[C@H]12` (stereo partly drawn), the Inhibition with Cricetinae gen. sp. [19] turned out to be 98%; with Cricetinae gen. sp. [20], 81%; in the data set with Cricetinae gen. sp. [21] it was 17%; in the data set with Cricetinae gen. sp. [22], 86%; with Cricetinae gen. sp. [23] it was 78%; in the data set on Cricetinae gen. sp. [24], 95%. For the same molecule, the Inhibition in the data set on Cricetinae gen. sp. [25] turned out to be 4%. For the same molecule, the k obs / 1 in data set [1] came to 900 M⁻¹ s⁻¹.
Regarding `CO[C@H]1C(=O)N2C(C(=O)N(C)CC(=O)O)=C(COC(C)=O)CS(=O)(=O)[C@H]12`, the Inhibition was 67% in the data set on Cricetinae gen. sp. [26], 90% in the data set on Cricetinae gen. sp. [3] and 54% with Cricetinae gen. sp. [27]. Also, in [1], the k obs / 1 was 300 M⁻¹ s⁻¹. In addition, the half-life in data set [5] is 13 h.
For `CO[C@H]1C(=O)N2C(C(=O)OC(C)(C)C)=C(CSc3nc(=O)c(=O)[nH]n3C)CS(=O)(=O)[C@H]12`, the Inhibition in the data set with Cricetinae gen. sp. [28] was determined as 18%; in the data set on Cricetinae gen. sp. [3] it was 90%. Moreover, the k obs / 1 in data set [1] was 8600 M⁻¹ s⁻¹.
In turn, `CO[C@H]1C(=O)N2C(C(=O)OC(C)(C)C)=C(COC(=O)CCC(=O)O)CS(=O)(=O)[C@H]12` yielded an Inhibition with Cricetinae gen. sp. [29] of 98%.
In the case of `CO[C@H]1C(=O)N2C(C(=O)N(C)[C@@H](C)C(=O)O)=C(COC(C)=O)CS(=O)(=O)[C@H]12`, the Inhibition came out at 96% with Cricetinae gen. sp. [19]; 81% with Cricetinae gen. sp. [20]; 21% with Cricetinae gen. sp. [21]; 50% in the data set with Cricetinae gen. sp. [30]; 94% with Cricetinae gen. sp. [31]; 89% in the data set with Cricetinae gen. sp. [32]. In addition, the Inhibition in the data set with Cricetinae gen. sp. [25] was 47%; with Cricetinae gen. sp. [33], 78%. Further, in [1], the k obs / 1 was found to be 500 M⁻¹ s⁻¹.

Source of the values: ChEMBL document CHEMBL1125311, “Inhibition of human leukocyte elastase. 4. Selection of a substituted cephalosporin (L-658,758) as a topical aerosol” (J Med Chem, 1992).
